Most compounds without a hit are left out; they make up all but 2.2% or so of the library.
MLLE-PAM2 inh: inhibitors of microRNA-mediated deadenylation, human PABP1 MLLE binding; inhibition, % at 20 µM; GST-MLLE / FITC-PAM2 fluorescence polarization; actives 0.36% (n = 360,000); in the data active = inhibition above about 35%, passing the limit was not always enough
Target sequence (P11940 whole entry, looked up): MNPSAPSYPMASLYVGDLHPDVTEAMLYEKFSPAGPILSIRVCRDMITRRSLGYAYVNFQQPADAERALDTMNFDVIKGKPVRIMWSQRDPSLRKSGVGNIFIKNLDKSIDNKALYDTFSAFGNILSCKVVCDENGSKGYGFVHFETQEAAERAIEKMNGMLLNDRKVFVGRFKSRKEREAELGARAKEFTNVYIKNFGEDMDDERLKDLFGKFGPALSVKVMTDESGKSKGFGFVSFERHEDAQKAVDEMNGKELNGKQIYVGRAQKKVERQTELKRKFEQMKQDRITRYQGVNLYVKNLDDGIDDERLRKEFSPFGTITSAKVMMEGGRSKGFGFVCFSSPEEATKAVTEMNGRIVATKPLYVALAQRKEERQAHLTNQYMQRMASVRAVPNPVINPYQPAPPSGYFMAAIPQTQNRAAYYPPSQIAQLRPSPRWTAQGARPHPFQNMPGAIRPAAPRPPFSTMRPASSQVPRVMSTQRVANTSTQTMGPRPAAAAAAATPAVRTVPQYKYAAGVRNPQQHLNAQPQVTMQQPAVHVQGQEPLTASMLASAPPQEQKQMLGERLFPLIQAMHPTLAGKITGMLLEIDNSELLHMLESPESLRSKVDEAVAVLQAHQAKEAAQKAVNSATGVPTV
IMP-1 inhibitor: blocks Pseudomonas aeruginosa IMP-1 metallo-beta-lactamase; purified IMP-1, nitrocefin hydrolysis, epi-absorbance fluorescence; inhibition, % at 5.6 µM; actives 0.45% (n = 290,000); AID 1556;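 active = inhibition above the mean plus 3 SD of all compounds in the same screening run, cut at about 4.5% in these data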
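System – purified recombinant IMP-1 beta-lactamase · Input – IMP-1 dispensed at 0.2 nM · Timing – 15 min preincubation plus 25 min reaction at 25 °C · Signal – Epi-absorbance fluorescence, 480 nm excitation, 530 nm emission · Measure – percent IMP-1 inhibition derived from blank-referenced optical density · Controls – Enzyme-plus-DMSO low control, enzyme-free DMSO high control · Replication – singlicate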
eIF4H FP inh: inhibitors of RNA binding by human eIF4H | actives 0.94% (n = 290,000) | Q15056 | eIF4H fluorescence polarization binding assay | AID 2012 | inhibition, % at 35 µM;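 note: calls also rest on retests at 20 µM and on dose response follow-up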
PABP polyA inh: PABP-poly(A) binding inhibition. PABP-poly(A) RNA binding, fluorescence polarization. calls only at 35 µM. actives 1% (n = 290,000). P11940. AID 2014;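 note: calls also rest on retests at 20 µM and on dose response follow-up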
VIM-2 inhibitor: inhibitors of Pseudomonas aeruginosa VIM-2 metallo-beta-lactamase | purified VIM-2, nitrocefin hydrolysis, epi-absorbance fluorescence | inhibition, % at 5.6 µM | actives 0.89% (n = 290,000) | AID 1527;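 active = inhibition above the mean of all tested compounds plus 3 SD, cutoff set per screening run, cut at about 7.5% in these data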;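 note: red hydrolysis product quenches plate fluorescence so inhibitors raise well fluorescence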
VIM-2 confirm: VIM-2 inhibition, confirmation assay; shares compounds with IMP-1 inhibitor; purified VIM-2 enzyme, nitrocefin absorbance; inhibition, % at 5.6 µM; actives 73% (n = 200); AID 1860; in the data active = inhibition above about 8%
TEM-1 counter: blocks E. coli TEM-1 beta-lactamase, VIM-2 IMP-1 counter-screen. shares compounds with IMP-1 inhibitor. nitrocefin absorbance inhibition. inhibition, % at 5.6 µM. actives 50% (n = 200). AID 2184; in the data active = inhibition above about 0.66%
IMP-1 confirm: confirmation of P. aeruginosa IMP-1 metallo-beta-lactamase inhibitors. purified IMP-1 enzyme, absorbance substrate hydrolysis. inhibition, % at 5.6 µM. shares compounds with IMP-1 inhibitor. actives 60% (n = 200); in the data active = inhibition above about 4.9%
Numbers stand for hits; . = inactive; ? = inconclusive; / = no result given; + = active, no number. Unless noted, the rule behind the calls is not given here.

SMILES | MLLE-PAM2 inh | IMP-1 inhibitor | eIF4H FP inh | PABP polyA inh | VIM-2 inhibitor | VIM-2 confirm | TEM-1 counter | IMP-1 confirm
O=C1CSC(=S)N1/N=C/c1cc(Br)c(O)c(Br)c1 | . | 23 | ? | ? | 13 | 26 | 3.6 | 37
CCc1cc(=O)oc2cc(C)c(CN3CCCC(C)C3)c(O)c12 (stereo not drawn) | . | 16 | 63 | + | 8.4 | 10 | . | .
[O-]c1n[n+](-c2ccc(Cl)cc2Cl)cc2ccccc12 | . | . | . | . | . | / | / | /
O=C(O)c1ccccc1-c1ccc(/C=C/c2cc(C(F)(F)F)[nH]c(=O)n2)o1 | . | 5.5 | ? | . | 8.2 | 15 | 37 | 11
CC(=O)N1CC(C)Oc2ccc(S(=O)(=O)NC(CC(=O)O)c3ccccc3)cc21 (stereo not drawn) | . | . | . | . | . | / | / | /
COC(=O)c1sccc1NC(=O)c1ccc(C#N)cc1 | . | 32 | . | . | 16 | 14 | . | 22
O=C(CSc1ccc(-c2ccccn2)nn1)Nc1cccc(F)c1 | . | . | . | . | . | / | / | /
